Paper PMC6606825 (Journal of Ginseng Research, 2018)

Assay: Pharmacokinetics of CK and its metabolite 20
Assay type: in vivo, healthy Chinese volunteers
Summary of the method: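 Healthy adults given one oral tablet dose fasting (overnight, or 10 h in a crossover food-effect arm); 30 subjects from the 100/200/400 mg groups were pooled with 24 from 200 mg fasting periods. Plasma was stored at −70°C, extracted with MTBE plus internal standards and assayed by LC-MS/MS. Cmax was observed and AUClast calculated by linear trapezoid, each divided by dose. The metabolite/parent ratio was also calculated. Genotyping used Sequenom MassARRAY, and log-transformed values were compared by one-way ANOVA.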

[1] = ABCC4 rs1151471 CC, n = 2, mean (SD)

CC(C)=CCC[C@](C)(O)[C@H]1CC[C@]2(C)[C@@H]1[C@H](O)C[C@@H]1[C@@]3(C)CC[C@H](O)C(C)(C)[C@@H]3CC[C@]12C [20(S)-PPD, 20(S)-protopanaxadiol]
20(S)-PPD AUClast/D (ABCB1 rs1045642 AA, mean (SD)): 0.59 (0.42)
20(S)-PPD Cmax/D (ABCB1 rs1045642 AA, mean (SD)): 0.02 (0.02)
Ratio 20(S)-PPD/CK AUClast/D (ABCB1 rs1045642 AA, mean (SD)): 1.99 (1.55) %
Ratio 20(S)-PPD/CK Cmax/D (ABCB1 rs1045642 AA, mean (SD)): 0.54 (0.42) %
20(S)-PPD AUClast/D (ABCB1 rs1045642 AG, mean (SD)): 0.87 (0.93)
20(S)-PPD Cmax/D (ABCB1 rs1045642 AG, mean (SD)): 0.03 (0.03)
Ratio 20(S)-PPD/CK AUClast/D (ABCB1 rs1045642 AG, mean (SD)): 5.28 (8.05) %
Ratio 20(S)-PPD/CK Cmax/D (ABCB1 rs1045642 AG, mean (SD)): 1.49 (2.26) %
20(S)-PPD AUClast/D (ABCB1 rs1045642 GG, mean (SD)): 0.82 (0.62)
20(S)-PPD Cmax/D (ABCB1 rs1045642 GG, mean (SD)): 0.03 (0.02)
Ratio 20(S)-PPD/CK AUClast/D (ABCB1 rs1045642 GG, mean (SD)): 3.23 (2.77) %
Ratio 20(S)-PPD/CK Cmax/D (ABCB1 rs1045642 GG, mean (SD)): 0.80 (0.66) %
20(S)-PPD AUClast/D (ABCB1 rs1128503 AA, mean (SD)): 0.90 (0.79)
20(S)-PPD Cmax/D (ABCB1 rs1128503 AA, mean (SD)): 0.03 (0.03)
Ratio 20(S)-PPD/CK AUClast/D (ABCB1 rs1128503 AA, mean (SD)): 4.27 (5.15) %
Ratio 20(S)-PPD/CK Cmax/D (ABCB1 rs1128503 AA, mean (SD)): 1.30 (2.07) %
20(S)-PPD AUClast/D (ABCB1 rs1128503 AG, mean (SD)): 0.77 (0.80)
20(S)-PPD Cmax/D (ABCB1 rs1128503 AG, mean (SD)): 0.03 (0.03)
Ratio 20(S)-PPD/CK AUClast/D (ABCB1 rs1128503 AG, mean (SD)): 4.67 (7.55) %
Ratio 20(S)-PPD/CK Cmax/D (ABCB1 rs1128503 AG, mean (SD)): 1.12 (1.52) %
20(S)-PPD AUClast/D (ABCB1 rs1128503 GG, mean (SD)): 0.73 (0.70)
20(S)-PPD Cmax/D (ABCB1 rs1128503 GG, mean (SD)): 0.02 (0.02)
Ratio 20(S)-PPD/CK AUClast/D (ABCB1 rs1128503 GG, mean (SD)): 1.89 (0.94) %
Ratio 20(S)-PPD/CK Cmax/D (ABCB1 rs1128503 GG, mean (SD)): 0.46 (0.25) %
20(S)-PPD AUClast/D (ABCB1 rs2032582 AA, mean (SD)): 0.78 (0.53)
20(S)-PPD Cmax/D (ABCB1 rs2032582 AA, mean (SD)): 0.03 (0.02)
Ratio 20(S)-PPD/CK AUClast/D (ABCB1 rs2032582 AA, mean (SD)): 4.64 (7.42) %
Ratio 20(S)-PPD/CK Cmax/D (ABCB1 rs2032582 AA, mean (SD)): 1.20 (1.55) %
20(S)-PPD Cmax/D (ABCB1 rs2032582 CA, mean (SD)): 0.03 (0.03)
Ratio 20(S)-PPD/CK AUClast/D (ABCB1 rs2032582 CA, mean (SD)): 4.60 (7.08) %
Ratio 20(S)-PPD/CK Cmax/D (ABCB1 rs2032582 CA, mean (SD)): 1.34 (2.13) %
20(S)-PPD AUClast/D (ABCB1 rs2032582 CC, mean (SD)): 0.92 (0.62)
20(S)-PPD Cmax/D (ABCB1 rs2032582 CC, mean (SD)): 0.03 (0.02)
Ratio 20(S)-PPD/CK AUClast/D (ABCB1 rs2032582 CC, mean (SD)): 3.50 (2.84) %
Ratio 20(S)-PPD/CK Cmax/D (ABCB1 rs2032582 CC, mean (SD)): 0.74 (0.49) %
20(S)-PPD AUClast/D (ABCC2 rs717620 CC, mean (SD)): 0.64 (0.51)
20(S)-PPD Cmax/D (ABCC2 rs717620 CC, mean (SD)): 0.02 (0.02)
Ratio 20(S)-PPD/CK AUClast/D (ABCC2 rs717620 CC, mean (SD)): 3.02 (4.69) %
Ratio 20(S)-PPD/CK Cmax/D (ABCC2 rs717620 CC, mean (SD)): 0.77 (0.99) %
20(S)-PPD AUClast/D (ABCC2 rs717620 CT, mean (SD)): 1.09 (1.02)
20(S)-PPD Cmax/D (ABCC2 rs717620 CT, mean (SD)): 0.04 (0.04)
Ratio 20(S)-PPD/CK AUClast/D (ABCC2 rs717620 CT, mean (SD)): 6.00 (7.83) %
Ratio 20(S)-PPD/CK Cmax/D (ABCC2 rs717620 CT, mean (SD)): 1.65 (2.39) %
20(S)-PPD AUClast/D (ABCC2 rs2273697 GA, mean (SD)): 0.81 (0.63)
20(S)-PPD Cmax/D (ABCC2 rs2273697 GA, mean (SD)): 0.03 (0.02)
Ratio 20(S)-PPD/CK AUClast/D (ABCC2 rs2273697 GA, mean (SD)): 4.54 (6.68) %
Ratio 20(S)-PPD/CK Cmax/D (ABCC2 rs2273697 GA, mean (SD)): 0.96 (1.36) %
20(S)-PPD AUClast/D (ABCC2 rs2273697 GG, mean (SD)): 0.83 (0.84)
20(S)-PPD Cmax/D (ABCC2 rs2273697 GG, mean (SD)): 0.03 (0.03)
Ratio 20(S)-PPD/CK AUClast/D (ABCC2 rs2273697 GG, mean (SD)): 4.19 (6.15) %
Ratio 20(S)-PPD/CK Cmax/D (ABCC2 rs2273697 GG, mean (SD)): 1.22 (1.87) %
20(S)-PPD AUClast/D (ABCC2 rs2756109 GG, mean (SD)): 0.61 (0.41)
20(S)-PPD Cmax/D (ABCC2 rs2756109 GG, mean (SD)): 0.02 (0.02)
Ratio 20(S)-PPD/CK AUClast/D (ABCC2 rs2756109 GG, mean (SD)): 2.42 (1.84) %
20(S)-PPD AUClast/D (ABCC2 rs3740066 CC, mean (SD)): 0.64 (0.51)
20(S)-PPD Cmax/D (ABCC2 rs3740066 CC, mean (SD)): 0.02 (0.02)
Ratio 20(S)-PPD/CK AUClast/D (ABCC2 rs3740066 CC, mean (SD)): 3.03 (4.8) %
Ratio 20(S)-PPD/CK Cmax/D (ABCC2 rs3740066 CC, mean (SD)): 0.78 (1.02) %
20(S)-PPD AUClast/D (ABCC2 rs3740066 CT, mean (SD)): 1.06 (0.99)
20(S)-PPD Cmax/D (ABCC2 rs3740066 CT, mean (SD)): 0.04 (0.03)
Ratio 20(S)-PPD/CK AUClast/D (ABCC2 rs3740066 CT, mean (SD)): 5.95 (7.51) %
Ratio 20(S)-PPD/CK Cmax/D (ABCC2 rs3740066 CT, mean (SD)): 1.63 (2.29) %
20(S)-PPD AUClast/D (ABCC2 rs3740066 TT, n = 1): 0.58 (—)
20(S)-PPD Cmax/D (ABCC2 rs3740066 TT, n = 1): 0.01 (—)
Ratio 20(S)-PPD/CK AUClast/D (ABCC2 rs3740066 TT, n = 1): 1.04 (—) %
Ratio 20(S)-PPD/CK Cmax/D (ABCC2 rs3740066 TT, n = 1): 0.22 (—) %
20(S)-PPD AUClast/D (ABCC3 rs4148416 CC, mean (SD)): 0.77 (0.69)
20(S)-PPD Cmax/D (ABCC3 rs4148416 CC, mean (SD)): 0.03 (0.02)
Ratio 20(S)-PPD/CK AUClast/D (ABCC3 rs4148416 CC, mean (SD)): 3.64 (5.23) %
Ratio 20(S)-PPD/CK Cmax/D (ABCC3 rs4148416 CC, mean (SD)): 0.90 (1.07) %
20(S)-PPD AUClast/D (ABCC3 rs4148416 CT, mean (SD)): 0.99 (1.01)
20(S)-PPD Cmax/D (ABCC3 rs4148416 CT, mean (SD)): 0.04 (0.04)
Ratio 20(S)-PPD/CK AUClast/D (ABCC3 rs4148416 CT, mean (SD)): 6.12 (8.47) %
Ratio 20(S)-PPD/CK Cmax/D (ABCC3 rs4148416 CT, mean (SD)): 1.87 (2.85) %
20(S)-PPD AUClast/D (ABCC3 rs4793665 CT, mean (SD)): 0.61 (0.58)
20(S)-PPD Cmax/D (ABCC3 rs4793665 CT, mean (SD)): 0.02 (0.02)
Ratio 20(S)-PPD/CK AUClast/D (ABCC3 rs4793665 CT, mean (SD)): 2.27 (2.88) %
Ratio 20(S)-PPD/CK Cmax/D (ABCC3 rs4793665 CT, mean (SD)): 0.54 (0.52) %
20(S)-PPD AUClast/D (ABCC3 rs4793665 TT, mean (SD)): 0.89 (0.82)
20(S)-PPD Cmax/D (ABCC3 rs4793665 TT, mean (SD)): 0.03 (0.03)
Ratio 20(S)-PPD/CK AUClast/D (ABCC3 rs4793665 TT, mean (SD)): 4.86 (6.83) %
Ratio 20(S)-PPD/CK Cmax/D (ABCC3 rs4793665 TT, mean (SD)): 1.32 (1.92) %
20(S)-PPD AUClast/D (ABCC3 rs12051822 GA, mean (SD)): 1.17 (0.94)
20(S)-PPD Cmax/D (ABCC3 rs12051822 GA, mean (SD)): 0.04 (0.03)
Ratio 20(S)-PPD/CK AUClast/D (ABCC3 rs12051822 GA, mean (SD)): 6.84 (8.31) %
Ratio 20(S)-PPD/CK Cmax/D (ABCC3 rs12051822 GA, mean (SD)): 1.44 (1.56) %
20(S)-PPD AUClast/D (ABCC3 rs12051822 GG, mean (SD)): 0.74 (0.72)
20(S)-PPD Cmax/D (ABCC3 rs12051822 GG, mean (SD)): 0.03 (0.03)
Ratio 20(S)-PPD/CK AUClast/D (ABCC3 rs12051822 GG, mean (SD)): 3.60 (5.48) %
Ratio 20(S)-PPD/CK Cmax/D (ABCC3 rs12051822 GG, mean (SD)): 1.09 (1.81) %
20(S)-PPD AUClast/D [1]: 2.65 (1.59)
20(S)-PPD Cmax/D [1]: 0.09 (0.03)
Ratio 20(S)-PPD/CK AUClast/D [1]: 20.61 (14.96) %
Ratio 20(S)-PPD/CK Cmax/D [1]: 4.33 (2.43) %
20(S)-PPD AUClast/D (ABCC4 rs1151471 TC, mean (SD)): 0.99 (0.81)
20(S)-PPD Cmax/D (ABCC4 rs1151471 TC, mean (SD)): 0.04 (0.03)
Ratio 20(S)-PPD/CK AUClast/D (ABCC4 rs1151471 TC, mean (SD)): 5.99 (7.30) %
Ratio 20(S)-PPD/CK Cmax/D (ABCC4 rs1151471 TC, mean (SD)): 1.83 (2.49) %
20(S)-PPD AUClast/D (ABCC4 rs1151471 TT, mean (SD)): 0.58 (0.54)
20(S)-PPD Cmax/D (ABCC4 rs1151471 TT, mean (SD)): 0.02 (0.02)
